Laboratory results published in ChEMBL document CHEMBL3877308, “Design, synthesis and in vitro biological evaluation of oligopeptides targeting E. coli type I signal peptidase (LepB)” (Bioorg Med Chem, 2017).
≈ marks a conversion by molar mass, not a printed value.

What was measured:
[1] = target: Signal peptidase I (Escherichia coli K-12, UniProt P00803); test: Inhibition of full length Escherichia coli His6-tagged LepB expressed in Escherichia coli C43(DE3) using dabcyl-VEVGGTATAGAFSRPGLE-(EDANS) as substrate preincubated for 10 mins followed by substrate addition measured for 2 hrs by FRET assay
Signal peptidase I, sequence (P00803 whole entry): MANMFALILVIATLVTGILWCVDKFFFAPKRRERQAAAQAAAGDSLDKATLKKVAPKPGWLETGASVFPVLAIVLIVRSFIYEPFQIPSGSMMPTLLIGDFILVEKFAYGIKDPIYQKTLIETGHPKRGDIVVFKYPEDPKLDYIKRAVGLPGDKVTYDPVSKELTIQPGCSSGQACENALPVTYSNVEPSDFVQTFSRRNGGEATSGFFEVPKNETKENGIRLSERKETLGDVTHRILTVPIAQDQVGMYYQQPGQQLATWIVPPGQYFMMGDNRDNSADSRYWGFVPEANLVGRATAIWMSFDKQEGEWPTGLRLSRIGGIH
Outline: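 Enzyme extracted from the membrane fraction with 1% reduced Triton X-100 and purified by metal-chelation chromatography in 0.5% detergent. Enzyme (final ~50 nM) was pre-incubated with compound for 10 min at 22 °C. The linear rise in EDANS donor fluorescence (dabcyl acceptor) was then followed at 22 °C for 2 h. IC50 came from non-linear regression of sigmoidal rate-versus-concentration curves.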

[2] = target: Signal peptidase I (Escherichia coli K-12) (UniProt P00803); test: Inhibition of full length Escherichia coli His6-tagged LepB expressed in Escherichia coli C43(DE3) assessed as residual activity at 2.5 uM using dabcyl-VEVGGTATAGAFSRPGLE-(EDANS) as substrate preincubated for 10 mins followed by substrate addition measured for 2 hrs by FRET assay relative to control
Signal peptidase I (Escherichia coli K-12), sequence (P00803 whole entry): as above
Outline: (§1)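 Enzyme came from the membrane fraction, extracted with 1% reduced Triton X-100 and purified by metal-chelation chromatography in 0.5% detergent. FRET pair was dabcyl acceptor and EDANS donor. EcLepB (final about 50 nM) was pre-incubated with compound 10 min at 22 °C. Reaction was then run with 8 µM substrate, following the linear fluorescence increase at 22 °C for 2 h.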

[3] = target: Signal peptidase I (Escherichia coli K-12) (UniProt P00803); test: Inhibition of full length Escherichia coli His6-tagged LepB expressed in Escherichia coli C43(DE3) assessed as residual activity at 5 uM using dabcyl-VEVGGTATAGAFSRPGLE-(EDANS) as substrate preincubated for 10 mins followed by substrate addition measured for 2 hrs by FRET assay relative to control; outline: as §1
[4] = target: Signal peptidase I (Escherichia coli K-12) (UniProt P00803); test: Inhibition of full length Escherichia coli His6-tagged LepB expressed in Escherichia coli C43(DE3) at 100 uM using dabcyl-VEVGGTATAGAFSRPGLE-(EDANS) as substrate preincubated for 10 mins followed by substrate addition measured for 2 hrs by FRET assay relative to control; outline: as §1
[5] = target: Signal peptidase I (Escherichia coli K-12) (UniProt P00803); test: Inhibition of full length Escherichia coli His6-tagged LepB expressed in Escherichia coli C43(DE3) assessed as residual activity at 10 uM using dabcyl-VEVGGTATAGAFSRPGLE-(EDANS) as substrate preincubated for 10 mins followed by substrate addition measured for 2 hrs by FRET assay relative to control; outline: as §1
[6] = target: Signal peptidase I (Escherichia coli K-12) (UniProt P00803); test: Inhibition of full length Escherichia coli His6-tagged LepB expressed in Escherichia coli C43(DE3) assessed as residual activity at 0.002 uM using dabcyl-VEVGGTATAGAFSRPGLE-(EDANS) as substrate preincubated for 10 mins followed by substrate addition measured for 2 hrs by FRET assay relative to control; outline: as §1
[7] = target: Signal peptidase I (Escherichia coli K-12) (UniProt P00803); test: Inhibition of full length Escherichia coli His6-tagged LepB expressed in Escherichia coli C43(DE3) assessed as residual activity at 1.25 uM using dabcyl-VEVGGTATAGAFSRPGLE-(EDANS) as substrate preincubated for 10 mins followed by substrate addition measured for 2 hrs by FRET assay relative to control; outline: as §1
[8] = target: Signal peptidase I (Escherichia coli K-12) (UniProt P00803); test: Inhibition of full length Escherichia coli His6-tagged LepB expressed in Escherichia coli C43(DE3) assessed as residual activity at 0.625 uM using dabcyl-VEVGGTATAGAFSRPGLE-(EDANS) as substrate preincubated for 10 mins followed by substrate addition measured for 2 hrs by FRET assay relative to control; outline: as §1
[9] = target: Signal peptidase I (Escherichia coli K-12) (UniProt P00803); test: Inhibition of full length Escherichia coli His6-tagged LepB expressed in Escherichia coli C43(DE3) assessed as residual activity at 0.313 uM using dabcyl-VEVGGTATAGAFSRPGLE-(EDANS) as substrate preincubated for 10 mins followed by substrate addition measured for 2 hrs by FRET assay relative to control; outline: as §1
[10] = target: Signal peptidase I (Escherichia coli K-12) (UniProt P00803); test: Inhibition of full length Escherichia coli His6-tagged LepB expressed in Escherichia coli C43(DE3) assessed as residual activity at 0.156 uM using dabcyl-VEVGGTATAGAFSRPGLE-(EDANS) as substrate preincubated for 10 mins followed by substrate addition measured for 2 hrs by FRET assay relative to control; outline: as §1
[11] = target: Signal peptidase I (Escherichia coli K-12) (UniProt P00803); test: Inhibition of full length Escherichia coli His6-tagged LepB expressed in Escherichia coli C43(DE3) assessed as residual activity at 0.078 uM using dabcyl-VEVGGTATAGAFSRPGLE-(EDANS) as substrate preincubated for 10 mins followed by substrate addition measured for 2 hrs by FRET assay relative to control; outline: as §1
[12] = target: Signal peptidase I (Escherichia coli K-12) (UniProt P00803); test: Inhibition of full length Escherichia coli His6-tagged LepB expressed in Escherichia coli C43(DE3) assessed as residual activity at 0.039 uM using dabcyl-VEVGGTATAGAFSRPGLE-(EDANS) as substrate preincubated for 10 mins followed by substrate addition measured for 2 hrs by FRET assay relative to control; outline: as §1
[13] = target: Signal peptidase I (Escherichia coli K-12) (UniProt P00803); test: Inhibition of full length Escherichia coli His6-tagged LepB expressed in Escherichia coli C43(DE3) assessed as residual activity at 0.02 uM using dabcyl-VEVGGTATAGAFSRPGLE-(EDANS) as substrate preincubated for 10 mins followed by substrate addition measured for 2 hrs by FRET assay relative to control; outline: as §1
[14] = target: Signal peptidase I (Escherichia coli K-12) (UniProt P00803); test: Inhibition of full length Escherichia coli His6-tagged LepB expressed in Escherichia coli C43(DE3) assessed as residual activity at 0.01 uM using dabcyl-VEVGGTATAGAFSRPGLE-(EDANS) as substrate preincubated for 10 mins followed by substrate addition measured for 2 hrs by FRET assay relative to control; outline: as §1
[15] = target: Signal peptidase I (Escherichia coli K-12) (UniProt P00803); test: Inhibition of full length Escherichia coli His6-tagged LepB expressed in Escherichia coli C43(DE3) assessed as residual activity at 0.001 uM using dabcyl-VEVGGTATAGAFSRPGLE-(EDANS) as substrate preincubated for 10 mins followed by substrate addition measured for 2 hrs by FRET assay relative to control; outline: as §1
[16] = target: Signal peptidase I (Escherichia coli K-12) (UniProt P00803); test: Inhibition of full length Escherichia coli His6-tagged LepB expressed in Escherichia coli C43(DE3) assessed as residual activity at 0.0005 uM using dabcyl-VEVGGTATAGAFSRPGLE-(EDANS) as substrate preincubated for 10 mins followed by substrate addition measured for 2 hrs by FRET assay relative to control; outline: as §1
[17] = target: Signal peptidase I (Escherichia coli K-12) (UniProt P00803); test: Potency index, ratio of decanoyl-PTANA-CHO IC50 to compound IC50 for full length Escherichia coli His6-tagged LepB expressed in Escherichia coli C43(DE3)
[18] = system: Escherichia coli; test: Antibacterial activity against wild type Escherichia coli ATCC 25922 after 16 to 20 hrs by broth microdilution assay; format: functional
Outline: (§2)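 MIC by broth microdilution in cation-adjusted Mueller-Hinton II medium, following EUCAST and CLSI guidelines; panel of Gram-negative strains plus S. aureus ATCC 29213.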

[19] = system: Escherichia coli; test: Antibacterial activity against Escherichia coli CH3130 harboring tolC deletion mutant after 16 to 20 hrs by broth microdilution assay; format: functional
Outline: (§3)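 Broth microdilution MIC in cation-adjusted Mueller-Hinton II medium, following EUCAST and CLSI guidelines; tested on a panel of Gram-negative strains plus S. aureus ATCC 29213 (wild-type).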

[20] = system: Escherichia coli; test: Antibacterial activity against Escherichia coli D22 harboring lpxC mutant after 16 to 20 hrs by broth microdilution assay; format: functional; outline: as §3
[21] = system: Pseudomonas aeruginosa; test: Antibacterial activity against wild type Pseudomonas aeruginosa PAO1 after 16 to 20 hrs by broth microdilution assay; format: functional; outline: as §2
[22] = system: Pseudomonas aeruginosa; test: Antibacterial activity against wild type Pseudomonas aeruginosa PAO750 harboring efflux defective mutant after 16 to 20 hrs by broth microdilution assay; format: functional; outline: as §3
[23] = system: Klebsiella pneumoniae; test: Antibacterial activity against wild type Klebsiella pneumoniae […] after 16 to 20 hrs by broth microdilution assay; format: functional; outline: as §2
[24] = system: Staphylococcus aureus; test: Antibacterial activity against wild type Staphylococcus aureus ATCC 29213 after 16 to 20 hrs by broth microdilution assay; format: functional; outline: as §2
[25] = system: Acinetobacter baumannii; test: Antibacterial activity against wild type Acinetobacter baumannii ATCC 19606 after 16 to 20 hrs by broth microdilution assay; format: functional; outline: as §2
[26] = Cytotoxicity against human HepG2 cells assessed as reduction in cell viability after 72 hrs by fluorescein diacetate dye based fluorometric microculture assay; format: toxicity
Outline: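 FMCA on HepG2 cells read at 72 h. Survival index (%) is fluorescence in test wells as percent of control cultures, with blank values subtracted. IC50 was obtained by non-linear regression of log concentration-effect curves.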

[27] = Hemolytic activity against human RBC at 100 uM after 45 mins by spectrophotometric method relative to control; format: ADME, cell-based, Erythrocyte; conditions: red blood cells (RBC), read-out: Activity
Outline: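 Hemolysis was tested using red blood cells from heparinized human blood.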

CCCCCCCCCC(=O)N1CCC[C@H]1C(=O)N[C@H](C(=O)N[C@@H](C)C(=O)N[C@@H](CC(N)=O)C(=O)N[C@@H](C)B1O[C@@H]2C[C@@H]3C[C@@H](C3(C)C)[C@]2(C)O1)[C@H](C)O
IC50 [1]: 48 nM
Activity [2]: 17.2%
Activity [3]: 10.6%
inhibition [4]: > 50%
Activity [5]: 0.084%
Activity [6]: 81.9%
Activity [7]: 16.9%
Activity [8]: 18.1%
Activity [9]: 19.7%
Activity [10]: 29.6%
Activity [11]: 36.4%
Activity [12]: 47%
Activity [13]: 66.8%
Activity [14]: 84.2%
Activity [15]: 84.5%
Activity [16]: 82.6%
Ratio IC50 [17]: 25
MIC [18]: > 64 µg/mL
MIC [19]: > 64 µg/mL
MIC [20]: > 64 µg/mL
MIC [21]: > 64 µg/mL
MIC [22]: > 64 µg/mL
MIC [23]: > 64 µg/mL
MIC [24]: 32 µg/mL (≈ 42.1 µM)
MIC [25]: > 64 µg/mL
IC50 at 72 h [26]: 7.8 µM
hemolysis at 0.75 h, 100 µM [27]: 0.4%
